In PMC9059116 (Journal of Medicinal Chemistry, 2022):

Key:
Type in all cases: cell-based
[1] = system: eIF4E phosphorylation (MNK1/2 activity) in MDA-MB-231 cells; experiment: western blot of eIF4E phosphorylation; conditions: for inhibition of eIF4E phosphorylation: MDA-MB-231 cells, 24 h, western blot
Summary of the method: (§1)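 MDA-MB-231 cells were grown in DMEM with 10% heat-inactivated FBS and penicillin/streptomycin, seeded at 6000 cells/cm² 24 h before treatment. DMSO was kept below 0.5%, with DMSO as negative control. Immunoblotting used ECL detection, with β-actin (1:20 000) probed.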

[2] = system: MNK1 phosphorylation at T209/214 in MDA-MB-231 cells; experiment: western blot of MNK1 phosphorylation at T209/214 in MDA-MB-231 cells; conditions: MDA-MB-231, 24 h
Summary of the method: as §1

[3] = target: MNK1-eIF4G interaction in HEK-293 cells (Homo sapiens, UniProt Q9BUB5); experiment: immunoprecipitation of endogenous eIF4G, MNK1-eIF4G interaction in HEK-293 cells; conditions: HEK-293, 20 μM EB1 or 100 nM eFT508, UV irradiation and 40 min recovery
Sequence of MNK1-eIF4G interaction in HEK-293 cells (Q9BUB5 1-424 isoform Q9BUB5-2): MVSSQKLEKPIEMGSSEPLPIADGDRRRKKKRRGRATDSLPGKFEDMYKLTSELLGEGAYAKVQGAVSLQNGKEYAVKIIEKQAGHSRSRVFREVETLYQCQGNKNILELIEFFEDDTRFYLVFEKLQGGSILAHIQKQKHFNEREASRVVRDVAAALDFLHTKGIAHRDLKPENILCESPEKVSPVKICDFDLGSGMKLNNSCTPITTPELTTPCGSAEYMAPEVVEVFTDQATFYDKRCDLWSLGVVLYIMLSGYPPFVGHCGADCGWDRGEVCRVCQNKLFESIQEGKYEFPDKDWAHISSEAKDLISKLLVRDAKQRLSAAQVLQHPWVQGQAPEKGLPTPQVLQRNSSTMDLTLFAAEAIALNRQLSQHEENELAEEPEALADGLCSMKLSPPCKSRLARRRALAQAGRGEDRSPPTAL
Summary of the method: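 HEK-293 cells were treated 24 h with DMSO or inhibitor, then UV-irradiated (60 J/m²) and recovered 40 min at 37 °C. Anti-eIF4G was bound to protein A beads (4 h, 4 °C), then incubated overnight at 4 °C with about 2 mg precleared lysate. Beads were washed, boiled 5 min at 95 °C, and probed for MNK1 by immunoblot.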

MDA-MB-231 cells = experiment: crystal violet growth assay, MDA-MB-231; conditions: MDA-MB-231, 72 h, up to 200 nM
Summary of the method: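 Cells kept in DMEM (4.5 g/L glucose) with 10% heat-inactivated FBS and penicillin/streptomycin at 37 °C, 5% CO2. Seeded at 6000 cells/cm², treated 24 h later for 72 h; DMSO kept below 0.5%, DMSO as negative control. Fixed 30 min in 4% formaldehyde, PBS washes, stained 15 min with 0.5% crystal violet, dye dissolved in 15% AcOH, OD 595 nm. Three independent experiments, standard deviation.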

effect on interaction between MNK1 and eIF4G [3]	SMILES	inhibition of eIF4E phosphorylation after UV stimulation ([1]; MDA-MB-231, pretreatment with inhibitor, UV irradiation, 40 min recovery)	inhibition of eIF4E phosphorylation [1]	inhibition of eIF4E phosphorylation ([1]; listed as EB1)	effect on activating phosphorylation of MNK1 at T209/214 [2]	effect on cell growth (MDA-MB-231 cells)
–	Nc1n[nH]c2nc(-c3ccccc3)cc(-c3ccccc3)c12 [6b, 4,6-Diphenyl-1H-pyrazolo[3,4-b]pyridin-3-amine]	strongly inhibited eIF4E phosphorylation	clear inhibition of eIF4E phosphorylation	more potent than CGP5738 but less active than the eFT508	–	–
–	Nc1ncnc2[nH]nc(Nc3ccc(F)cc3)c12 [CGP57380 (2), CGP57380]	–	–	–	strongly induced phosphorylation of MNKs at T209/214	–
strongest interaction of eIF4G with MNK1	Cc1cc(Nc2cc(N)ncn2)c(=O)n2c1C(=O)NC21CCCCC1 [eFT508 (3), eFT508]	–	complete inhibition of eIF4E phosphorylation can be already observed at low nanomolar concentrations	–	strongly induced phosphorylation of MNKs at T209/214	not able to inhibit the growth
